Hits are enriched below; roughly 9.5% of the tested compounds scored in any of these assays.
Htt clearance = clearance of mutant huntingtin inclusions, primary screen, imaging, HeLa Exon1htt(103Q)mCFP, confocal imaging; hit rate 0.42% among 47,000; aggregate imaging; zero = plate's median compound well; inhibition, % at 1.5 µM;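 active = inhibition of aggregate fluorescence above about 70%, also judged a hit by eye on the cell image, limit read from the data, passing the limit was not always enough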;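 also: cells exposed to compound for three days before fixation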
HEK293 NFkB inh = inhibitors of PMA/ionomycin-induced NF-kB reporter, primary screen, antigen receptor NF-kB inhibitor project, cell-based, HEK-293 luciferase reporter, luminescence; HEK-293 NF-kB luciferase reporter; inhibition, % at 3 µM; hit rate 0.21% among 62,000;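 active = inhibition above the mean of all tested compounds plus 3 SD, cut at about 40% in these data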;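 also: 0% = stimulated DMSO wells and 100% = 10 µM reference inhibitor 5653914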
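System: NF-kB luciferase reporter HEK-293 cells | Replication: Single test | Control set: DMSO vs reference inhibitor | Evaluation: % inhibition | Schedule: 1 h pretreatment, 16 h stimulation, 37 °C | Probe or stimulus: PMA with ionomycin | Compound dosing: One dose, 3 µM | Detection: Luciferase luminescence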
D1 mod = D1 CRE-luciferase signal change, two-sided – cell-based, HEK293 D1, dopamine EC30, D1 allosteric modulator project, primary screen; B-score at 10 µM; dopamine EC30 potentiation; actives deviate in either direction; D(1A) dopamine receptor (Homo sapiens), P21728; AID 641, 2007; hit rate 5.9% among 58,000;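 active = luminescence count or its row- and column-corrected plate score outside the 99.7% band of the plate's sample wells, on either side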
Target sequence (P21728 whole entry, looked up): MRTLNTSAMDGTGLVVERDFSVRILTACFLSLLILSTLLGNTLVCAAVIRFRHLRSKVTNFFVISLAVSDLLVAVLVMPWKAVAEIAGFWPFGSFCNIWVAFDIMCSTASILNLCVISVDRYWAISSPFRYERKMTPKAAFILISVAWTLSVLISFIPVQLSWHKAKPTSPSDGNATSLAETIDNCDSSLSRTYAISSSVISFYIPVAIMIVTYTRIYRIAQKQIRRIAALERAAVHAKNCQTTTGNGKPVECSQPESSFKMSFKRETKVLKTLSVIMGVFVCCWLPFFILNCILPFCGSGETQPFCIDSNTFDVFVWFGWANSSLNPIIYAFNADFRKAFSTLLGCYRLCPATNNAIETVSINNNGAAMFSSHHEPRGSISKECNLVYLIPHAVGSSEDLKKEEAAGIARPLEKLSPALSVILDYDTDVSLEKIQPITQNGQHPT
Jurkat tox 60K = cytotoxicity toward Jurkat T cells, primary screen, cytotoxicity control, cell-based, Jurkat E6.1, 60K MLSMR library. hit rate 1.2% among 56,000. AID 463, 2006. inhibition, % at 4 µM. Jurkat E6.1 viability, ATP luminescence, 48 h;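 active = inhibition above the mean inhibition of all tested compounds plus 3 SD, cut at about 28% in these data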
M1 ag = M1 muscarinic receptor agonists, primary screen, CHO-M1 cells, Fluo-4 calcium, agonist mode. Fluo-4 calcium fluorescence; hits give high values. Muscarinic acetylcholine receptor M1. hit rate 3% among 64,000. B-score at 10 µM;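 active = fluorescence rise, raw or as B-score row- and column-corrected plate score, outside the 99.7% band of its plate's samples, either direction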
M1 antagonist = antagonists of rat M1 muscarinic receptor. CHO-M1 cells, Fluo-4 calcium, ACh EC80 antagonist mode; hits give low values. Muscarinic acetylcholine receptor M1 (Rattus norvegicus), P08482. B-score at 10 µM. hit rate 3.4% among 64,000. AID 628, 2007;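 active = calcium fluorescence response, raw or row-and-column corrected B-score, differing from the plate sample mean either way at a set confidence level, mostly lower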
The depositor's hits bear a star; nt = no result shown.

SMILES	Htt clearance	HEK293 NFkB inh	D1 mod	Jurkat tox 60K	M1 ag	M1 antagonist
O=C(Nc1ccc(N2CCCCC2)cc1)c1ccccc1	-227	-18	-4.8*	10	0.21	-0.084
COc1ccc(N2C(=O)CCC2=O)cc1	-3	0	0.55	0	0.51	0.21
Cc1ccc(C2CC(=O)Nc3cc4c(cc32)OCCO4)s1 (centres undefined)	-2	-1	2.4	13	1	0.65
Cc1nc(SCC(=O)Nc2ccc(N3CCOCC3)cc2)nc(C)c1C	-48	nt	nt	nt	nt	nt
COc1ccc(/C=C2/SC(=O)N(NS(=O)(=O)c3ccccc3)C2=S)cc1OC	-96	nt	nt	nt	nt	nt
Cc1nnc(SC(=O)N2c3ccccc3Sc3ccccc32)s1	nt	28	-3.3*	17	-0.78	-1.6
COCCCNC(=O)CN1CCN(Cc2ccc(Cl)cc2)C1=O	-5	nt	nt	nt	nt	nt
CCCCn1cc(SCC(=O)O)c2ccccc21	7	5	-0.02	-5	-0.55	21*
COc1ccc(C(=O)c2c[nH]c3ccccc23)cc1	-38	nt	-2.2*	nt	0.93	0.0018
N#CCCn1nc(-c2ccccc2)cc1Nc1ccccc1NC(=O)c1cccs1	nt	6	nt	nt	-0.62	0.87
CCCCSc1ccc(NC(=O)c2cccnc2)cc1	31	nt	nt	nt	nt	nt
CCN(CC)c1ccc(NC(=O)c2ccco2)cc1	nt	-30	-3*	-2	-0.38	0
N=c1c2c(n(Cc3cccc(Cl)c3)c3c1CCC3)CCCC2	61	nt	nt	nt	nt	nt
CN(CC(=O)NCc1cccs1)S(=O)(=O)c1cccc2nsnc12	-18	-4	-0.82	7	-1	0.44
Cn1c(=O)c2c(SCC(=O)N3CCN(c4ccccc4)CC3)nc(C3CC3)nc2n(C)c1=O	nt	15	-3.6	-16	4.8*	-2.3*
OC1(c2cccc(C(F)(F)F)c2)CCN(c2ncnc3c2[nH]c2ccc(F)cc23)CC1	nt	24	-0.32	53*	0.34	0.23
CCCCN(CCCNc1ncnc2nc[nH]c12)c1ccccc1	nt	17	-3.5*	3	-0.54	-0.57
CN(C(=O)c1ccc2c(=O)n3c(nc2c1)CCCCC3)c1ccccc1	nt	13	-0.69	5	0.65	0.21
O=S1(=O)CC(N2CCCCC2)C(N2CCCCC2)C1 (centres undefined)	-14	26	0.087	0	-0.29	-0.02
CCc1nnc(NC(=O)c2ccc(S(=O)(=O)N(CC(C)C)CC(C)C)cc2)o1	nt	25	-0.16	94*	1.1	0.61
Cc1cc(NC(=O)CS(=O)(=O)c2cn(Cc3cccc(F)c3)c3ccccc23)no1	nt	23	0.73	nt	1.7	3.6*
C=CCn1c(NC(=O)c2ccccc2)c(C#N)c2nc3ccccc3nc21	nt	5	2.6	7	21*	-0.7
COc1ccc(-n2ncc3c(N4CCCCC4)ncnc32)cc1	nt	58*	-7.1*	5	1.7	-0.00098
COc1ccc(-n2ncc3c(NCC(C)C)ncnc32)cc1	nt	-52	-4.2*	11	1.6	1.6
O=C(O)CC1C(=O)NCCN1Cc1ccc(F)c(F)c1 (centres undefined)	nt	6	-0.52	-10	-0.27	1.4*
SMILES	Htt clearance	HEK293 NFkB inh	D1 mod	Jurkat tox 60K	M1 ag	M1 antagonist
COC(=O)c1c(N)n(-c2cc(OC)cc(OC)c2)c2nc3ccccc3nc12	nt	15	3.3*	4	-1.4	-0.035
Cc1noc(C)c1S(=O)(=O)N(CC(=O)N1CCCC1)c1ccc(C(C)C)cc1	nt	22	0.094	5	-0.6	-1.1
COc1ccc(Cn2nnnc2C(c2ccccc2Cl)N2CCN(C3CCCC3)CC2)cc1 (centres undefined)	-1	18	-0.55	5	-1.4	-2
COc1ccccc1NC(=O)c1oc2ccccc2c1NC(=O)c1cc(OC)c(OC)c(OC)c1	17	11	14*	-4	0.13	-0.033
Nc1nnc(SCC(=O)NCCOc2ccccc2)s1	9	nt	nt	nt	nt	nt
CC(C(=O)Nc1nc2ccccc2[nH]1)N1C(=O)C2CC=CCC2C1=O (centres undefined)	nt	11	0.072	-5	1	0.85
COc1ccc(-c2nnc3ccc(SCC(=O)N4CCN(c5ccccc5)CC4)nn23)cc1	nt	15	0.37	6	4.4*	-0.4

Screening results: PubChem, several laboratories
